Test results reported in ChEMBL document CHEMBL2157902, “Modified tetrahalogenated benzimidazoles with CK2 inhibitory activity are active against human prostate cancer cells LNCaP in vitro” (Bioorg Med Chem, 2012).
pIC50, pKi: −log10 of the molar value. Activity calls are given as the source filed them. No cut-off for these calls is given here.

What was measured:
LNCaP [1] = experiment: Antiproliferative activity against human LNCAP cells assessed as decrease in cell viability at 20 uM after 48 hrs by MTT assay; assay type: functional
Procedure, shortened: (§1)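 LNCaP cells grown in RPMI1640 with 10% FBS at 37 °C, 5% CO2. Seeded at 2 × 10^4 cells/500 µl in 24-well plates the day before treatment, then exposed to 10 or 20 µM for 24 or 48 h. MTT was added for a further 1 h, cells lysed and A595 read. Viability given as % of DMSO-treated control. Mean of at least three independent experiments.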

LNCaP [2] = experiment: Antiproliferative activity against human LNCAP cells assessed as decrease in cell viability at 10 uM after 48 hrs by MTT assay; assay type: functional; procedure, shortened: as §1
LNCaP [3] = experiment: Induction of apoptosis in human LNCAP cells assessed as PARP cleavage at 20 uM after 24 hrs by Western blot analysis; assay type: functional, cell-based
Procedure, shortened: (§2)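 LNCaP cells treated 24 h at 10 or 20 µM, then lysed in RIPA buffer with protease inhibitors and protein measured by Bradford. Extracts (150 µg) run on 7.5% SDS-PAGE and tank-blotted to PVDF. Probed overnight at 4 °C with polyclonal rabbit anti-PARP (1:1000), detected with peroxidase anti-rabbit and chemiluminescence. Full-length and 85 kDa fragment scored.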

LNCaP [4] = experiment: Antiproliferative activity against human LNCAP cells after 24 by MTT assay; assay type: functional; conditions: read-out: LD50 (the source's name)
Procedure, shortened: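 LNCaP cells were grown in RPMI1640 with 10% FBS at 37 °C under 5% CO2, and 2 × 10^4 cells/well were seeded the day before. Cells were treated with 3–10 µM for 24 h. MTT (5 mg/ml) was then added for 1 h, cells were lysed, and absorbance was read at 595 nm. Viability was expressed as % of DMSO control. LD50 was calculated by curve fitting, mean of ≥3 independent experiments.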

LNCaP [5] = experiment: Antiproliferative activity against human LNCAP cells after 24 to 48 hrs by MTT assay; assay type: functional; conditions: read-out: LD50 (the source's name)
Procedure, shortened: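 LNCaP cells were grown in RPMI1640 with 10% FBS at 37 °C under 5% CO2, and 2 × 10^4 cells/well were seeded the day before treatment. Cells were exposed to 10 or 20 compound for 24 and 48 h. MTT (5 mg/ml) was then added for 1 h, cells were lysed, and A595 was read. Viable cells were expressed as % of DMSO-treated control, mean of ≥3 independent experiments.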

LNCaP [6] = experiment: Induction of apoptosis in human LNCAP cells assessed as PARP cleavage at 10 uM after 24 hrs by Western blot analysis; assay type: functional, cell-based; procedure, shortened: as §2
LNCaP [7] = experiment: Antiproliferative activity against human LNCAP cells assessed as decrease in cell viability at 10 to 20 uM after 24 to 48 hrs by MTT assay; assay type: functional, cell-based; procedure, shortened: as §1
[8] = Inhibition of rat liver CK2 using RRRADDSDDDDD as substrate
[9] = Inhibition of CK2
LNCaP [10] = experiment: Induction of apoptosis in human LNCAP cells assessed as PARP cleavage after 24 hrs by Western blot analysis; assay type: functional, cell-based; procedure, shortened: as §2

With `Brc1c(Br)c(Br)c2[nH]cnc2c1Br` the Activity (LNCaP [1]) was 20%, the Activity (LNCaP [2]) was 20% and the Activity (LNCaP [3]) was “Active”.

In the case of `CN(C)CCNc1nc2c(I)c(I)c(I)c(I)c2[nH]1`, the CC50 (LNCaP [4]) was 7.37 µM, the Activity (LNCaP [3]) was “Active” and the CC50 (LNCaP [5]) was under 10 µM.

With `CN(C)c1nc2c(Br)c(Br)c(Br)c(Br)c2n1CC(=O)O` the Activity (LNCaP [6]) was “inactive”, the Activity (LNCaP [7]) was “inactive” and the pKi [8] was 6.60. The pIC50 [9] was 6.57.

For `O=C(O)CCCSc1nc2c(Br)c(Br)c(Br)c(Br)c2[nH]1`, the Activity (LNCaP [6]) was “inactive”, the Activity (LNCaP [7]) was “inactive” and the pIC50 [9] was 6.57.

For `Cn1c(NCCN)nc2c(I)c(I)c(I)c(I)c21`, the Activity (LNCaP [6]) was “inactive”, the CC50 (LNCaP [4]) was 4.75 µM and the Activity (LNCaP [3]) was “inactive”. The CC50 (LNCaP [5]) was under 10 µM.

In the case of `CN(C)CCNc1nc2c(Br)c(Br)c(Br)c(Br)c2[nH]1`, the CC50 (LNCaP [4]) was 9.37 µM, the pKi [8] was 6.80 and the Activity (LNCaP [3]) was “Active”. It also gave a CC50 (LNCaP [5]) of under 10 µM.

For `CN(C)c1nc2c(Br)c(Br)c(Br)c(Br)c2[nH]1`, the pKi [9] was 7.40.

With `NCCNc1nc2c(Br)c(Br)c(Br)c(Br)c2[nH]1` the Activity (LNCaP [6]) was “Active”, the CC50 (LNCaP [4]) was 7.22 µM and the Activity (LNCaP [10]) was “Dose-dependent effect”. For the same compound, the Activity (LNCaP [3]) was “Active” and the CC50 (LNCaP [5]) was under 10 µM.

In the case of `NCCCNc1nc2c(Br)c(Br)c(Br)c(Br)c2[nH]1`, the Activity (LNCaP [3]) was “Active” and the CC50 (LNCaP [5]) was under 10 µM.

For `Cn1c(NCCN)nc2c(Br)c(Br)c(Br)c(Br)c21`, the Activity (LNCaP [6]) was “inactive”, the Activity (LNCaP [3]) was “inactive” and the CC50 (LNCaP [5]) was under 10 µM.

With `NCCNc1nc2c(I)c(I)c(I)c(I)c2[nH]1` the Activity (LNCaP [3]) was “Active” and the CC50 (LNCaP [5]) was under 10 µM.

With `Ic1c(I)c(I)c2[nH]cnc2c1I` the Activity (LNCaP [1]) was 20%, the Activity (LNCaP [2]) was 20% and the Activity (LNCaP [3]) was “Active”.

For `NCCCCNc1nc2c(Br)c(Br)c(Br)c(Br)c2[nH]1`, the Activity (LNCaP [1]) was 20%, the Activity (LNCaP [6]) was “inactive” and the Activity (LNCaP [2]) was 20%. For the same compound, the Activity (LNCaP [3]) was “inactive” and the CC50 (LNCaP [5]) was under 10 µM.
